Measured values published in ChEMBL document CHEMBL1150398, “Design and synthesis of 7-alkoxy-4-heteroarylamino-3-quinolinecarbonitriles as dual inhibitors of c-Src kinase and nitric oxide synthase” (Bioorg Med Chem, 2008).
Each block holds one molecule with its values, some of them ahead of it.

Key:
[1] = biological target: T1, Nitric oxide synthase, inducible (Mus musculus, UniProt P29477); assay: Inhibition of inducible nitric oxide synthetase in LPS-stimulated mouse ANA1 macrophages
T1 sequence (P29477 whole entry): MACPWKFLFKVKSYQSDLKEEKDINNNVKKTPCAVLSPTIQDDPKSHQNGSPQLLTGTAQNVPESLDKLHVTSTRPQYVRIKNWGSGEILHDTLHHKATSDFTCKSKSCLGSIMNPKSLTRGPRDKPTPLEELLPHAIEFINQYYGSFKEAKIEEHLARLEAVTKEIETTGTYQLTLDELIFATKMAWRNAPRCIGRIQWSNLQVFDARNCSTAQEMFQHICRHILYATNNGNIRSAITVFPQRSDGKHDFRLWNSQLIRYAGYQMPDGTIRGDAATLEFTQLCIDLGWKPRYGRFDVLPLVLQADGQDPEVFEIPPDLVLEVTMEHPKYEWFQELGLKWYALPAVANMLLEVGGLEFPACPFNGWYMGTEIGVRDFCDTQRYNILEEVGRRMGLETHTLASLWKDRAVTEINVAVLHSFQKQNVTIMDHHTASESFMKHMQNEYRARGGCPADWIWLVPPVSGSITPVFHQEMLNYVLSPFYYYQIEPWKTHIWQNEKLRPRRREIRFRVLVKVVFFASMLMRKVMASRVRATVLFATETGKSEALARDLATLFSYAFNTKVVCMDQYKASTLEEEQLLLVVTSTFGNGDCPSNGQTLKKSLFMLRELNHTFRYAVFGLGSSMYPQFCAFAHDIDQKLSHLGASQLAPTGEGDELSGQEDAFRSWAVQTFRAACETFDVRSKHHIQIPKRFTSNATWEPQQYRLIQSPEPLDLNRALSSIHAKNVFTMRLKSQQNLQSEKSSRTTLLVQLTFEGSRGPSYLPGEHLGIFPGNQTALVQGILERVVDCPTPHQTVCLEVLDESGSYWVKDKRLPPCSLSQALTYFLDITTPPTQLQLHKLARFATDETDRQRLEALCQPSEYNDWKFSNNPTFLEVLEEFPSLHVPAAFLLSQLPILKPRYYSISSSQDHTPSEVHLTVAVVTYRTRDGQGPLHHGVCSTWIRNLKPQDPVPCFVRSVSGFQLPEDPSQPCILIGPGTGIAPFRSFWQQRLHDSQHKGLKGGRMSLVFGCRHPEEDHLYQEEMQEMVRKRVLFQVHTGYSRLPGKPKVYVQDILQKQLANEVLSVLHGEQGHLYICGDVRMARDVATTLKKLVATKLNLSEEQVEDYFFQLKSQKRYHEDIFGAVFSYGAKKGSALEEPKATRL
Outline: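 ANA-1 macrophages grown in DMEM with 10% heat-inactivated FBS and 2 mM L-glutamine, 37 °C, 5% CO₂, 10⁵ cells/mL prepared the day before. Cells stimulated with LPS for 24 h, collected, then given assay buffer, L-arginine substrate and DAF-FM DA tracer. Reaction started with 0.1 mM NADPH, 37 °C 30 min, washed, fluorescence read. Triplicate, mean of three.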

[2] = biological target: T2, Proto-oncogene tyrosine-protein kinase Src (Homo sapiens, UniProt P12931); assay: Inhibition of human recombinant cSrc by ELISA
T2 sequence (P12931 2-536 limits assumed): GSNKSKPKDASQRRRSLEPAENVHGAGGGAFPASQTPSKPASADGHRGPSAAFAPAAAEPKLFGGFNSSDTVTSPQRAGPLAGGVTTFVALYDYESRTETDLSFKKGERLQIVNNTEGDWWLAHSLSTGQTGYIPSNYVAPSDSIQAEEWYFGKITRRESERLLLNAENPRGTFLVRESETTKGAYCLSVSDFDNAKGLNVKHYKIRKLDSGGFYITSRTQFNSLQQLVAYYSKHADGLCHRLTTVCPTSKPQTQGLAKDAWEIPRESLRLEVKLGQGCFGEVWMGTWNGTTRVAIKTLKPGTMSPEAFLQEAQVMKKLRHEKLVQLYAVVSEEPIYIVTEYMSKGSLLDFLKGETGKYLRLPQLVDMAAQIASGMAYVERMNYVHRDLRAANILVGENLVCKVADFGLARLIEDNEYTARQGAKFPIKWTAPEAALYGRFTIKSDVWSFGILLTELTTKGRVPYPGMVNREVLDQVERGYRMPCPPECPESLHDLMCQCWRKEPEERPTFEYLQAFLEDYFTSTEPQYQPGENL

[3] = test system: HepG2; assay: Antiproliferative activity against human HepG2 cells after 48 hrs by sulforhodamine B assay; assay type: functional, cell-based; conditions: HepG2, 48 h; for CC50: read-out: LC50 (the source's name)
Outline: (§1)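 SRB assay: cells plated in 96-well plates, mostly at 20,000 cells/well, pre-incubated 24 h without drug. Compounds added in 10-fold dilutions from highest soluble concentration, 48 h further incubation. Cells fixed in situ, washed, dried, SRB stained; proliferation inhibition from change in total optical density after 48 h treatment.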

[4] = test system: HT-29; assay: Antiproliferative activity against human HT29 cells after 48 hrs by sulforhodamine B assay; assay type: functional, cell-based; conditions: HT-29, 48 h; for CC50: read-out: LC50 (the source's name); outline: as §1
[5] = biological target: T2, Proto-oncogene tyrosine-protein kinase Src; assay: Inhibition of human recombinant cSrc by fluorescence polarization assay

SMILES: Cc1cc2c(Nc3nc4ccccc4s3)c(C#N)cnc2cc1OCCCN1CCCCC1
IC50 [1]: 412 µM

SMILES: COc1cc2c(Nc3nc4ccccc4s3)c(C#N)cnc2cc1OCCN1CCOCC1
IC50 [2]: > 1 µM
IC50 [1]: 26.7 µM

SMILES: Nc1nccs1 [AMINOTHIAZOLE]
IC50 [1]: 18 µM

SMILES: COc1cc(Nc2c(C#N)cnc3cc(OCCCN4CCN(C)CC4)c(OC)cc23)c(Cl)cc1Cl [BOSUTINIB]
GI50 [3]: 1.15 µM
IC50 [3]: 3.91 µM
TGI [3]: 7.66 µM
CC50 [3]: > 10 µM
GI50 [4]: 1.17 µM
IC50 [4]: 3.87 µM
TGI [4]: 6.5 µM
CC50 [4]: > 10 µM

SMILES: COc1cc2c(Nc3nc4ccccc4s3)c(C#N)cnc2cc1OCCN1CCCCC1
IC50 [1]: 44.8 µM

SMILES: Cc1ccc2nc(Nc3c(C#N)cnc4cc(OCCCN5CCCCC5)c(C)cc34)sc2c1
GI50 [3]: 4.85 µM
IC50 [3]: 7.61 µM
TGI [3]: 9.25 µM
CC50 [3]: > 10 µM
IC50 [1]: 313 µM
GI50 [4]: 5.59 µM
IC50 [4]: 6.58 µM
TGI [4]: > 10 µM
CC50 [4]: > 10 µM

SMILES: Cc1cc2c(Nc3nc4ccccc4s3)c(C#N)cnc2cc1OCCCN1CCOCC1
IC50 [1]: 139 µM

SMILES: N=C(N)NOCC[C@H](N)C(=O)O [CANAVANINE]
IC50 [1]: 60 µM

SMILES: Cc1ccc2nc(Nc3c(C#N)cnc4cc(OCCCN5CCN(C)CC5)c(C)cc34)sc2c1
IC50 [1]: 12.7 µM

SMILES: Cc1cc2c(Nc3nc4ccc(OC(F)(F)F)cc4s3)c(C#N)cnc2cc1OCCCN1CCN(C)CC1
IC50 [1]: 16.3 µM

Other lines, results leading:

IC50 [1]: 18.6 µM
SMILES: Cc1cc2c(Nc3ccccn3)c(C#N)cnc2cc1OCCCN1CCN(C)CC1

IC50 [1]: 2.18 µM
SMILES: COc1cc2c(Nc3nc4ccccc4s3)c(C#N)cnc2cc1OCCN1CCN(C)CC1

IC50 [1]: 98 µM
SMILES: COc1cc2c(Nc3nc4ccccc4s3)c(C#N)cnc2cc1OCCCN1CCN(C)CC1

IC50 [1]: 18.1 µM
SMILES: COc1cc2c(Nc3nc4ccccc4[nH]3)c(C#N)cnc2cc1OCCCN1CCN(C)CC1

IC50 [1]: 65.6 µM
SMILES: COc1cc2c(Nc3nc4ccc(OC(F)(F)F)cc4s3)c(C#N)cnc2cc1OCCCN1CCN(C)CC1

IC50 [5]: > 1 µM
IC50 [1]: 15.5 µM
SMILES: Cc1cc2c(Nc3nc4ccccc4[nH]3)c(C#N)cnc2cc1OCCCN1CCN(C)CC1
